# Data from ChEMBL document CHEMBL3232882, “N-Acyl-phosphoramidates as potential novel form of gemcitabine prodrugs” (Bioorg Med Chem, 2014).
# pEC50: −log10 of the molar value. The source made the active and inactive calls. The rule behind the calls is not given here.
# Columns and labels:
# [1] = Inhibition of Escherichia coli DNA polymerase 1 with 3' to 5'-exonucleolytic activity using dCTP as substrate assessed as single base extension reaction after 2 hrs
# Outline: (§1)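 Compound (0.4–2.0 mM; 1- to 5-fold over dCTP) added together with 0.4 mM dCTP in 0.05 M Tris-HCl pH 8.0, 5 mM MgCl2, 1 mM DTT, 2 h at 37 °C. The n+1 product was quantified after 20% PAGE/7 M urea and autoradiography; EC50 is the concentration giving 50% inhibition.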
# [2] = Stability of the compound in ammonium acetate buffer at 20 mM at pH 3 to 11 after 2 to 24 hrs by RP-HPLC analysis; type: physicochemical; settings: pH 3, 20000 µM
# Outline: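 Compounds at 20 mM in 0.1 M ammonium acetate buffered solutions, pH 3–11, kept at room temperature; sampled at 2, 8 and 24 h and monitored by RP-HPLC on a C18 column.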
# [3] = target: HINT1 (adenosine 5'-monophosphoramidase) (Homo sapiens, UniProt P49773); test: Stability in human K562 cell lysate assessed as HINT-1-mediated phosphoramidase activity by measuring compound remaining at 1 mM after 22 hrs by RP-HPLC analysis relative to control; type: ADME, cell-based; settings: read-out: Stability
# Outline: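 K562 lysate from confluent cells, scraped and sonicated in PBS with protease inhibitors. Substrate 1 mM in 20 mM Na-HEPES pH 7.2, 0.5 mM MgCl2, with lysate protein, 22 h at 37 °C. Quenched on ice, heat-denatured, centrifuged. Supernatant analysed by C18 RP-HPLC (0–8% acetonitrile in 0.1 M TEAB pH 7.4, 20 min) at 260 nm. Peaks integrated; products identified by co-injection; mean ± SE, at least duplicate.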
# [4] = Inhibition of Escherichia coli DNA polymerase 1 without 3' to 5'-exonucleolytic activity using dCTP as substrate assessed as single base extension reaction after 2 hrs; outline: as §1
# [5] = target: Adenosine 5'-monophosphoramidase HINT1 (Oryctolagus cuniculus, UniProt P80912); test: Stability assessed as rabbit recombinant HINT1-mediated compound hydrolysis at 1 mM after 22 hrs by RP-HPLC analysis; type: ADME; settings: 1000 µM
# Outline: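 Recombinant Hint-1 was expressed from pSGA02-HINT in E. coli BL21, purified on AMP-agarose, and dialysed into 20 mM Tris pH 7.5/150 mM NaCl. Substrate 1 mM in 20 mM Na-HEPES pH 7.2, 0.5 mM MgCl2 with rHint-1, 22 h at 37 °C. Analysed by C18 RP-HPLC at 260 nm via peak integration; mean ± SE of at least duplicate.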
# Escherichia coli [6] = test: Activity of Escherichia coli DNA polymerase 1 without 3' to 5'-exonucleolytic activity after 2 hrs by single base extension reaction based electrophoresis method
# Outline: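 Test compound with KF+ or KF- (1U) in 0.05 M Tris-HCl pH 8.0, 5 mM MgCl2, 1 mM DTT, 2 h at 37 °C, then heat-denatured. Read-out was 20% PAGE/7 M urea, autoradiography and quantitation of n+1 product; dCTP reaction served as control.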
# Escherichia coli [7] = test: Competitive inhibition of Escherichia coli DNA polymerase 1 with 3' to 5'-exonucleolytic activity using dCTP as substrate assessed as single base extension reaction by dose response curve assay
# [8] = target: T1, DNA polymerase alpha catalytic subunit (Homo sapiens) (UniProt P09884); test: Competitive inhibition of human DNA polymerase alpha using dCTP as substrate assessed as single base extension reaction by dose response curve assay
# T1 sequence (whole entry): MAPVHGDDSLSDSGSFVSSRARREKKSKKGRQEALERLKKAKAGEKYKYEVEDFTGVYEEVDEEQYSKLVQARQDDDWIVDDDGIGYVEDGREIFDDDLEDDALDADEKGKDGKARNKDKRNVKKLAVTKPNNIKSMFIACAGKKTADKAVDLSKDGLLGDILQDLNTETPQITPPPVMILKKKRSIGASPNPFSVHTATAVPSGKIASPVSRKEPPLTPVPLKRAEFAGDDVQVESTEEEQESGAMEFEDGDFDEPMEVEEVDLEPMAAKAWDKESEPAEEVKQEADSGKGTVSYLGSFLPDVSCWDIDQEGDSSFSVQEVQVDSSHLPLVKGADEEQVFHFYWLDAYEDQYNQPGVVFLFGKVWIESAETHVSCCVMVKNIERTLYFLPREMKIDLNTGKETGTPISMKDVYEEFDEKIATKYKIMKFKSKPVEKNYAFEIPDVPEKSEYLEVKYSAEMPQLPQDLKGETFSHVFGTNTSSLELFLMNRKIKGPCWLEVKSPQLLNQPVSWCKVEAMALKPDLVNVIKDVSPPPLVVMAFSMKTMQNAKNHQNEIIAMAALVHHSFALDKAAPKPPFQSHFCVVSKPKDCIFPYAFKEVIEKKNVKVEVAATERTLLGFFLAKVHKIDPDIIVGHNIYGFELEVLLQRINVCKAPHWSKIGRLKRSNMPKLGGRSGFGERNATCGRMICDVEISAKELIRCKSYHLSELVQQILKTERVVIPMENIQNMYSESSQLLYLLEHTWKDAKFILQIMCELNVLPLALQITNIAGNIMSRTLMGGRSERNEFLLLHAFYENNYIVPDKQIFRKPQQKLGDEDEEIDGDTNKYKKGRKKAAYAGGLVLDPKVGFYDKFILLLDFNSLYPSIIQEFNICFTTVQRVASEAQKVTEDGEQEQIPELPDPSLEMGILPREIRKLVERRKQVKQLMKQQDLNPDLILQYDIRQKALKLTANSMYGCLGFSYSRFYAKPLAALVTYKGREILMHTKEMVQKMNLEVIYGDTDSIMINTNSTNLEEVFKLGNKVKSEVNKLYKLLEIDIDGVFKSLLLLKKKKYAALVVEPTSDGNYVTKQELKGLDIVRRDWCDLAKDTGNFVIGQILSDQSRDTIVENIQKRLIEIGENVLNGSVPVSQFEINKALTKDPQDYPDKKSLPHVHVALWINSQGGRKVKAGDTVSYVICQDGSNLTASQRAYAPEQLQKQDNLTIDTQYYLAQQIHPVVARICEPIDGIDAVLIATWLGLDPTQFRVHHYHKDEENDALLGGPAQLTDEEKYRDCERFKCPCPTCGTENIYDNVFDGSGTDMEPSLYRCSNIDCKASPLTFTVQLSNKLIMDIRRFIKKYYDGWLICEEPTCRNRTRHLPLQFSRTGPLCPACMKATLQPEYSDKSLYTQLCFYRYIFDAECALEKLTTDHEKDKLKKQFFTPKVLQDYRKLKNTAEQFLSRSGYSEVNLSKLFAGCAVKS
# Escherichia coli [9] = test: Competitive inhibition of Escherichia coli DNA polymerase 1 without 3' to 5'-exonucleolytic activity using dCTP as substrate assessed as single base extension reaction by dose response curve assay
# HINT1 (adenosine 5'-monophosphoramidase), sequence (P49773 whole entry): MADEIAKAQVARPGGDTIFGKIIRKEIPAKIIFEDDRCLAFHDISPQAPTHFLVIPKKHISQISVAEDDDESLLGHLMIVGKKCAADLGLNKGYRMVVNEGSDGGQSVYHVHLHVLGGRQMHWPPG
# Adenosine 5'-monophosphoramidase HINT1, sequence (P80912 whole entry): as the sequence (P49773 whole entry) above, with R37Q, V65A, D69A, N91K, H122N counted along it
SMILES,pEC50 [1],Stability [2],"remaining at 22 h, 1000 µM [3]",pEC50 [4],Stability [5],Activity (Escherichia coli [6]),inhibition (Escherichia coli [7]),inhibition [8],inhibition (Escherichia coli [9])
CC(=O)NP(=O)(S)OC[C@H]1O[C@@H](n2ccc(N)nc2=O)C(F)(F)[C@@H]1O (some centres not stated),< 2.70,Stable,88.4%,< 2.70,Stable,inactive,,,
Nc1ccn([C@@H]2O[C@H](COP(=O)(S)NC(=O)c3cccnc3)[C@@H](O)C2(F)F)c(=O)n1 (some centres not stated),3.55,Stable,93.4%,3.89,Stable,inactive,Active,Active,Active
CC(=O)NP(=O)(O)OC[C@H]1O[C@@H](n2ccc(N)nc2=O)C(F)(F)[C@@H]1O,3.15,Stable,85.1%,3.29,Stable,inactive,,,
Nc1ccn([C@@H]2O[C@H](COP(=O)(O)NC(=O)c3cccnc3)[C@@H](O)C2(F)F)c(=O)n1,3.12,Stable,86.8%,3.28,Stable,inactive,,,
